Source: PubChem (several laboratories)
DNA FID counter = compounds displacing fluorescent DNA intercalator, primary screen, artefact control for HCV NS3 helicase inhibitor project, biochemical, FID fluorescence. DNA fluorescent intercalator displacement. hit rate 0.17% among 290,000. inhibition, % at 7.9 µM; in the data active = inhibition above about 37%;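 also: higher means more ethidium bromide displaced from hairpin DNA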
ANO1 block = TMEM16A chloride channel inhibitors, primary screen, cell-based, HTS; Anoctamin-1 (Mus musculus), Q8BHY3; HEK293 TMEM16A/YFP iodide influx fluorescence, ionomycin; normalized B-score (activity score, 25-100; higher = stronger inhibition) at 10 µM; hit rate 1.2% among 310,000; AID 588511, 2011;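 active = ratio plate-corrected score three or more library SD toward inhibition, starting fluorescence score within five deviations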;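 also: score derived from kinetic fluorescence span divided by baseline fluorescence per well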
ANO1 activ = TMEM16A chloride channel activators or potentiators, primary screen, cell-based, HTS | HEK293 TMEM16A/YFP-H148Q/I152L, iodide quench fluorescence; hits give low values | AID 623877, 2012 | hit rate 0.3% among 340,000 | B-score at 10 µM;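 active = fluorescence-ratio B-score plate-corrected deviation score at least 3 library SD below zero, with starting fluorescence score within 5 deviations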;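 also: channel opened by trigger with iodide after compound preincubation; score built on the fluorescence ratio of max minus min over baseline; more negative score means more quench and so TMEM16A activation or potentiation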
SR-BI DiI inh = inhibitors of SR-BI mediated HDL lipid uptake, primary screen, ldlA[mSR-BI] cells, fluorescence, single point; inhibition, % at 12.5 µM; hit rate 0.96% among 320,000; ldlA[mSR-BI] CHO cells, DiI-HDL uptake fluorescence, 3 h;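 active = mean replicate inhibition of at least 70% and a set share of replicates each scoring 70 or more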
Kir21 block = inhibitors of mouse Kir2.1 inward-rectifier potassium channel; HEK293-Kir2.1, FluxOR thallium flux fluorescence; hits give low values; B-score at 10 µM; hit rate 0.85% among 310,000;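 active = fluorescence ratio B-score at or below minus 3 SD of library scores, with starting-brightness B-score within 2 SD, cut at about -4.2 in these data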;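 also: channel flux triggered by added potassium and thallium sulfate stimulus; B-score of peak minus minimum fluorescence over baseline after thallium stimulus; more negative B-score means stronger Kir2.1 block with less thallium influx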
Target sequence (P35561 whole entry, looked up): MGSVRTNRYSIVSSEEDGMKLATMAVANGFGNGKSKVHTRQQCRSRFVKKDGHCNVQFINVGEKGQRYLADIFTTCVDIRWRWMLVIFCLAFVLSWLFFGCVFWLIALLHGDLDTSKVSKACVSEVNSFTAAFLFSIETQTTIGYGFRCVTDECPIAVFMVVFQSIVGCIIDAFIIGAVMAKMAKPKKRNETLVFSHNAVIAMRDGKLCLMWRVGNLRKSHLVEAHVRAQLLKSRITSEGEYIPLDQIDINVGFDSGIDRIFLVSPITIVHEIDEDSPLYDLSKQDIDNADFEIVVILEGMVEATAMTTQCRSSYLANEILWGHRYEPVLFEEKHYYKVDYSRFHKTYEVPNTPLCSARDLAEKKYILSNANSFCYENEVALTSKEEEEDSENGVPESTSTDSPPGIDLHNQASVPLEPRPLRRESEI
SR-BI uptake up = activators of SR-BI mediated DiI-HDL uptake, primary screen, ldlA[mSR-BI] CHO cells, DiI fluorescence. 3 h; 100 = double the neutral-control signal. activation, % at 12.5 µM. hit rate 0.096% among 320,000. AID 504775, 2011;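 active = mean replicate activation of at least 60% and every replicate at or above 60%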
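Material: SR-BI-overexpressing, LDLR-lacking CHO cells | Dosing: Single compound concentration, delivered by pin transfer | Probe or stimulus: Labelled HDL, 10 µg/mL | Signal: Bottom-read cell fluorescence after medium removal, ex 550/em 595 nm | Schedule: 3 h, 37 °C | Evaluation: HDL uptake via cellular fluorescence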
TMEM16A reconf = TMEM16A chloride channel inhibitors, confirmation, cell-based, re-confirmation. hit rate 39% among 2,300. inhibition, % at 10 µM. HEK293 TMEM16A/YFP-H148Q, iodide quench fluorescence; ionomycin added to raise cell calcium. shares compounds with ANO1 block;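 active = mean duplicate percent inhibition, scaled so buffer wells are 0 and the reference blocker 100, over three buffer SD above buffer mean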
TMEM16A Ca cntr = calcium mobilization in TMEM16A/YFP HEK293 cells, confirmation, counter-screen for TMEM16A inhibitor project; shares compounds with ANO1 block; Fluo4 calcium mobilization; calcium response (% of ionomycin), % at 10 µM; hit rate 2% among 2,300;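 active = duplicate-averaged calcium signal over 20% of the ionomycin maximum, relative to buffer baseline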;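 also: each well's signal is peak minus trough fluorescence divided by its pre-addition baseline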
YFP-HEK293 quench = iodide YFP quench changes in parental YFP-HEK293, counter-screen for TMEM16A inhibitor project, cell-based; ionomycin; shares compounds with ANO1 block; YFP ratio F(max-min)/F0 at 10 µM; 2,300 tested, under 10 active;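 active = yellow fluorescent protein signal ratio exceeding the buffer control mean by over 5 SD of those controls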;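 also: ratio is mean of duplicate wells from kinetic YFP trace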
ClC-1 rat inh = ClC-1 chloride channel inhibition, selectivity assay for TMEM16A inhibitor project, cell-based, voltage-dependent ClC-1 | CHO ClC-1-YFP, iodide influx fluorescence quench; iodide control reads 0, buffer control 100 | 2,300 tested, under 10 active | AID 652236, 2013 | ratio percent, % at 10 µM | shares compounds with ANO1 block;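 active = duplicate-mean ratio percent above the mean of iodide-only control wells, which defines zero, plus 5 of their SD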;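 also: higher percent means stronger block of ClC-1 iodide influx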
Hits are given with their value; i = inactive; nt = no result shown. This is a sample that favours compounds with a hit; in the whole collection about 3% have one here.

SMILES	DNA FID counter	ANO1 block	ANO1 activ	SR-BI DiI inh	Kir21 block	SR-BI uptake up	TMEM16A reconf	TMEM16A Ca cntr	YFP-HEK293 quench	ClC-1 rat inh
CCCCCOC(=O)C1C(c2ccccc2)C(C(=O)O)C1c1ccccc1 (stereo unspecified)	i	25	i	i	i	i	i	i	i	i
CCOc1ccc(N=C2NC(=O)S/C2=C\c2ccc(N(C)C)cc2)cc1	i	i	i	i	i	i	i	i	i	i
O=S(=O)(c1ccc2c(c1)CCC2)N1CCNCC1	nt	nt	i	i	nt	i	nt	nt	nt	nt
Cn1c(CC(=O)Nc2ccccc2Cl)nnc1SCC(=O)NC1=NCCS1	i	i	i	nt	i	nt	nt	nt	nt	nt
CCOc1ccccc1C(=O)NCC(=O)N1CCC(C)CC1	nt	nt	i	i	nt	i	nt	nt	nt	nt
Cc1c(NC(=O)CSc2ccc(Cl)cc2)cccc1-c1nc2ncccc2o1	i	25	i	i	i	i	19.5%	i	i	i
O=C(Nn1c(-c2ccncc2)nc2ccccc2c1=O)c1ccc(Br)cc1	i	i	i	i	i	i	nt	nt	nt	nt
CCCCCCCNC(=O)C1(CC2CC(c3cccc(Br)c3)=NO2)CCN(C(=O)Cc2ccc(F)cc2)CC1 (stereo unspecified)	nt	i	i	i	nt	i	nt	nt	nt	nt
O=C(N[C@H]1C/C=C\C[C@H](CC(=O)N(CCO)Cc2ccccc2)C(=O)N[C@H](Cc2c[nH]c3ccccc23)COC1=O)OCC1c2ccccc2-c2ccccc21	nt	nt	i	i	nt	i	nt	nt	nt	nt
O=C(Nc1cccc(S(=O)(=O)N2CCCCC2)c1)C1CCCN1S(=O)(=O)c1ccccc1F (stereo unspecified)	nt	nt	i	i	nt	i	nt	nt	nt	nt
CCn1cc(C(=O)NCc2ccccn2)c(=O)c2cc(F)c(N3CCN(C)CC3)cc21	nt	i	i	i	i	i	i	i	i	i
Cc1ccc(CCNc2ncnc(Cl)c2N)cc1	nt	nt	i	i	nt	i	nt	nt	nt	nt
COc1ccccc1N(CC(=O)NCCSCc1cccc(C)c1)S(=O)(=O)c1ccccc1	i	25	i	i	i	i	i	i	i	i
COc1ccc(N2CC(C(=O)Nc3cccc(OC(C)C)c3)CC2=O)cc1 (stereo unspecified)	i	i	i	nt	i	nt	nt	nt	nt	nt
CC1CCN(C(=O)CSc2nc3ccccc3s2)CC1	i	i	i	i	i	i	nt	nt	nt	nt
O=c1c(C/C=C/c2ccccc2)c(O)ccn1Cc1ccc(Cl)cc1Cl	i	100	i	i	i	i	i	i	i	i
CN(Cc1ccccc1)C(=O)COc1cc(=O)n(C)c2ccccc12	i	i	i	i	i	i	i	i	i	i
N#Cc1ccccc1S(=O)(=O)N1CCN(C(=O)C2COc3ccccc3O2)CC1 (stereo unspecified)	nt	nt	i	i	nt	i	nt	nt	nt	nt
O=c1[nH]c(=O)n(-c2ccc(F)cc2)c2c1C(C(F)(F)F)(C(F)(F)F)N=C(c1ccc(F)cc1)N2	i	25	i	i	i	i	26.0%	i	i	i
CCN1C(=O)c2cccc3c(S(=O)(=O)Nc4ccccc4)ccc1c23	i	i	i	i	i	i	nt	nt	nt	nt
Cc1ccc(Cl)cc1Nc1nc(-c2sc(NC(=O)c3cccc(Cl)c3)nc2C)cs1	i	i	nt	nt	i	nt	nt	nt	nt	nt
O=C1Cc2ccccc2N1c1ccccc1	i	i	i	i	i	i	nt	nt	nt	nt
CN(CC(=O)Nc1ccc(Cl)c(C(F)(F)F)c1)C(=O)Cc1n[nH]c(=O)c2ccccc12	nt	100	i	i	i	i	26%	i	i	i
CC1(C)CC(=O)C(CC(=O)NC(=O)NCc2ccccc2)=C(O)C1	i	100	i	i	i	i	i	i	i	i
CCSc1nnc(NC(=O)c2c(-c3ccccc3Cl)noc2C)s1	i	i	i	i	i	i	nt	nt	nt	nt
SMILES	DNA FID counter	ANO1 block	ANO1 activ	SR-BI DiI inh	Kir21 block	SR-BI uptake up	TMEM16A reconf	TMEM16A Ca cntr	YFP-HEK293 quench	ClC-1 rat inh
CSCCC1NC(=O)N(CC(=O)Nc2ccc(-c3ccccc3)cc2)C1=O (stereo unspecified)	i	i	i	i	i	i	nt	nt	nt	nt
CC1CCCN(S(=O)(=O)c2ccc(C(=O)Nc3nnc(-c4ccccc4Cl)o3)cc2)C1 (stereo unspecified)	i	100	i	i	i	i	22.5%	i	i	i
CCN(Cc1ccncc1)Cc1cn(C)nc1-c1ccc(Oc2ccccc2)cc1	i	100	i	i	i	i	i	i	i	i
Cc1cc(N/N=C/c2ccccc2O)nc(-c2ccccc2O)n1	i	i	i	i	i	i	nt	nt	nt	nt
O=S(=O)(c1ccc(Br)cc1F)N1CCCCC1CCO (stereo unspecified)	nt	nt	nt	i	nt	i	nt	nt	nt	nt
COc1cc2oc3ccccc3c2cc1N(CC(=O)N(C)C)S(=O)(=O)c1ccc(C)cc1	i	i	i	nt	i	nt	nt	nt	nt	nt
COc1ccc(NC(=O)c2cc3ccccc3cc2O)cc1	i	i	i	i	i	i	nt	nt	nt	nt
O=C(C1CCCCN1S(=O)(=O)c1ccccc1)N1CCN(Cc2ccccc2)CC1 (stereo unspecified)	i	25	i	i	i	i	i	i	i	i
COc1ccc(Cc2nc(C(=O)Nc3ccc(OC)cc3)cs2)cc1	i	25	i	i	i	i	i	i	i	i
c1ccc(Nc2nc(NCC3CCCO3)c3ccccc3n2)cc1 (stereo unspecified)	i	100	i	i	-15	i	i	i	i	i
CC(C)NCC#CCOc1ccc(Cl)cc1	i	i	i	i	i	i	nt	nt	nt	nt
COc1ccccc1OCC(=O)Nc1ccc(Cl)cc1	i	i	i	i	i	i	nt	nt	nt	nt
